Measurements as given in ChEMBL document CHEMBL1144993, “Imidazoline binding sites (IBS) profile modulation: key role of the bridge in determining I1-IBS or I2-IBS selectivity within a series of 2-phenoxymethylimidazoline analogues” (J Med Chem, 2003).
Blank lines part the entries; values can stand above or below the molecule they belong to.

Assays:
[1] = target: T1, Adrenergic receptor alpha-2 (Rattus norvegicus, UniProt P22086+P19328+P22909); assay: Displacement of [3H]clonidine from rat cortex membrane Alpha-2 adrenergic receptors
T1 sequence (P22086 whole entry): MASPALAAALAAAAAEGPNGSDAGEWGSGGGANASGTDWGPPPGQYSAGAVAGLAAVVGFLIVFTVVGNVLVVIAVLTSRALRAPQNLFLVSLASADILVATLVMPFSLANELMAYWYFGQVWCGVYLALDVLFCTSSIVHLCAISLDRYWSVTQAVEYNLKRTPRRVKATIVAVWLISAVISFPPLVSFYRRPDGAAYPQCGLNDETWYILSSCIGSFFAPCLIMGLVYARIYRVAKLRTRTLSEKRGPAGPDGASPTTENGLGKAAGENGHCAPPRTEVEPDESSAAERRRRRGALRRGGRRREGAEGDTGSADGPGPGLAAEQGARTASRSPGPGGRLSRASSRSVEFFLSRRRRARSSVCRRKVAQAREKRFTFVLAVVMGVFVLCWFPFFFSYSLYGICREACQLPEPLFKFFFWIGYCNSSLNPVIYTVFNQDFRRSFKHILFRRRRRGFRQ
T1 sequence (P19328 whole entry): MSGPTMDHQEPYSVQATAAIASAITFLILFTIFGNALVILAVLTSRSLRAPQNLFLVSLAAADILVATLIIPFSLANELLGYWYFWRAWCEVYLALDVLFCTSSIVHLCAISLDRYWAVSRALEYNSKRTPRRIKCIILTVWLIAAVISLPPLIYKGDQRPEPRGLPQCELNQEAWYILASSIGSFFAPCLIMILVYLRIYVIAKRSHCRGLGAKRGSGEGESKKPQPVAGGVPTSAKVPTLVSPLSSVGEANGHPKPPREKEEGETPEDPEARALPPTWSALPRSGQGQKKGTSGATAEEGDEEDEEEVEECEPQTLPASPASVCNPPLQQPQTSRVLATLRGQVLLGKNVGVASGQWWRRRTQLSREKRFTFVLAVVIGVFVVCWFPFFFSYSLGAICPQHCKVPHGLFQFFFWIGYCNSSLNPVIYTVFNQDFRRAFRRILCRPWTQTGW
T1 sequence (P22909 whole entry): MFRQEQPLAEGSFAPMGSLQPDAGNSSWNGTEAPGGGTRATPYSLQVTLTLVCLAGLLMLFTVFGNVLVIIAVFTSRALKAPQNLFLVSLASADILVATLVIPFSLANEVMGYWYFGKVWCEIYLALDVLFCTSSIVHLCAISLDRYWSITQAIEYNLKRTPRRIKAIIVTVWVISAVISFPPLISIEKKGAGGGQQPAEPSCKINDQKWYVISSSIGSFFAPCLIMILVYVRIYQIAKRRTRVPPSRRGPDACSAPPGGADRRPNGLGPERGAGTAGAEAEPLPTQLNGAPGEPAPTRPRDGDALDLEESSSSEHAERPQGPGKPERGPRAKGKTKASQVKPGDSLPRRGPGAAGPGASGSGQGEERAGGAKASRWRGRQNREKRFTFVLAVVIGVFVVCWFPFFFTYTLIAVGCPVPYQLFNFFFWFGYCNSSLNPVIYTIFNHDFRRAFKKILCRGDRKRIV
Outline: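 Rat cerebral cortex membranes (200 μg protein) incubated with 5 nM [3H]-clonidine and 10–12 competitor concentrations in 50 mM Tris-HCl pH 7.4, 45 min at 25 °C. Nonspecific binding with 10 μM phentolamine. GF/B filtration, scintillation counting, triplicate points.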

[2] = target: Imidazoline I2 binding site (Oryctolagus cuniculus); assay: Displacement of [3H]idazoxan from imidazoline receptor I-2 of rabbit kidney membranes
[3] = Relative binding to imidazoline I1 and alpha-2 adrenergic receptors ([…])
[4] = Relative binding to imidazoline I2 and imidazoline I1 binding sites ([…])
[5] = Relative binding to imidazoline I2 and alpha-2 adrenergic receptors ([…])
[6] = Relative binding to imidazoline I1 and imidazoline I2 binding sites ([…])
[7] = Displacement of [125I]p-iodoclonidine from imidazoline receptor I-1 in rat pheochromocytoma cells
Oryctolagus cuniculus [8] = assay: Heart rate during 15 minute pretreatment with intracisternal compound administration; type: functional
Outline: (§1)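 Male normotensive Zika rabbits (2.5–3.5 kg), pentobarbitone 40 mg/kg iv anesthesia, 38 °C, tracheotomized, pancuronium 1 mg/kg iv, ventilated. Test drug given intracisternally as 0.2 mL after equal CSF removal, total 300 μg/kg; vehicle group 100 μL saline ic. Clonidine 10 μg/kg iv 15 min later. MAP = diastolic + 1/3 pulse pressure; HR from pressure signal. Mean ± SEM, n = 4–5; repeated-measures ANOVA.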

Oryctolagus cuniculus [9] = assay: Mean arterial pressure during 15 minute pretreatment with intracisternal compound administration; type: functional, Artery; outline: as §1
Oryctolagus cuniculus [10] = assay: Heart rate following 15 minute pretreatment with intracisternal compound administration and 10 ug/kg iv clonidine; type: functional; outline: as §1
Oryctolagus cuniculus [11] = assay: Mean arterial pressure following 15 minute pretreatment with intracisternal compound administration and 10 ug/kg iv clonidine; type: functional, Artery; outline: as §1

Compound: c1ccc(C2CC2C2=NCCN2)cc1 (stereo not given)
Log Ki [7]: -7.76

Compound: C(=C\c1ccccc1)/C1=NCCN1
Ratio [3]: 741 | Ratio [4]: 10 | Ratio [5]: 7410 | Ratio [6]: 0.1

Compound: c1ccc([C@@H]2C[C@H]2C2=NCCN2)cc1
Log Ki [7]: -6.46

Compound: c1ccc([C@H]2C[C@@H]2C2=NCCN2)cc1
Log Ki [7]: -7.93

Compound: CC(Oc1ccccc1)C1=NCCN1 (stereo not given)
Ratio [3]: 0.32 | Ratio [4]: 0.11 | Ratio [5]: 0.04 | Ratio [6]: 8.71

Continued, in another order:

Log Ki [1]: -5.4
Compound: C[C@H](Cc1ccccc1)C1=NCCN1

Log Ki [1]: -5.9 | Log Ki [2]: -5.6
Compound: C[C@H](CC1=NCCN1)c1ccccc1

Ratio [3]: 0.54 | Ratio [4]: 1480 | Ratio [5]: 794 | Log Ki [1]: -5.7 | Ratio [6]: 0.0007 | Log Ki [2]: -8.6
Compound: c1ccc(CCC2=NCCN2)cc1 [PHENYZOLINE]

Log Ki [1]: -5.93 | Log Ki [2]: -6.91
Compound: CC(CC1=NCCN1)c1ccccc1 (stereo not given)

Log Ki [1]: -5.45
Compound: CC(Cc1ccccc1)C1=NCCN1 (stereo not given)
Heart rate (Oryctolagus cuniculus [8]): 363 beats min-1 | MAP (Oryctolagus cuniculus [9]): 99 mmHg | Heart rate (Oryctolagus cuniculus [10]): 355 beats min-1 | MAP (Oryctolagus cuniculus [11]): 91 mmHg

Log Ki [1]: -5.8 | Log Ki [2]: -7
Compound: C[C@@H](CC1=NCCN1)c1ccccc1

Log Ki [1]: -5.3
Compound: C[C@@H](Cc1ccccc1)C1=NCCN1
